ChEMBL document CHEMBL4339192, “De Novo Designed Amphipathic α-Helical Antimicrobial Peptides Incorporating Dab and Dap Residues on the Polar Face To Treat the Gram-Negative Pathogen, Acinetobacter baumannii” (J Med Chem, 2019)
≈ marks a conversion by molar mass, not a printed value. Where a SMILES comes first, the peptide text is derived from it. [ ]: non-standard residue; d: D form. dOrn = NCCC[C@@H](N)C(=O)O

Tests used:
Type in all cases: functional
Acinetobacter baumannii [1] = experiment: Antibacterial activity against Acinetobacter baumannii isolate 1007660 measured after 24 hrs by microtiter dilution method; settings: isolate 1007660, 24 h
How it was run: (§1)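 Broth microdilution in Mueller-Hinton (MH) medium. […] Plates were incubated 24 h at 37 °C. MIC was the lowest peptide concentration that inhibited growth, based on three sets of replicates.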

Acinetobacter baumannii [2] = experiment: Antibacterial activity against Acinetobacter baumannii isolate 9383370 measured after 24 hrs by microtiter dilution method; settings: isolate 9383370, 24 h; how it was run: as §1
Acinetobacter baumannii [3] = experiment: Antibacterial activity against polymyxin B/colistin-resistant Acinetobacter baumannii M89963 measured after 24 hrs by microtiter dilution method; settings: M89963, 24 h; how it was run: as §1
Acinetobacter baumannii [4] = experiment: Antibacterial activity against Acinetobacter baumannii isolate 1018887 measured after 24 hrs by microtiter dilution method; settings: isolate 1018887, 24 h; how it was run: as §1
Acinetobacter baumannii [5] = experiment: Antibacterial activity against Acinetobacter baumannii isolate 964304 measured after 24 hrs by microtiter dilution method; settings: isolate 964304, 24 h; how it was run: as §1
Acinetobacter baumannii [6] = experiment: Antibacterial activity against Acinetobacter baumannii isolate 1021371 measured after 24 hrs by microtiter dilution method; settings: isolate 1021371, 24 h; how it was run: as §1
Acinetobacter baumannii [7] = experiment: Antibacterial activity against Acinetobacter baumannii isolate 1010282 measured after 24 hrs by microtiter dilution method; settings: isolate 1010282, 24 h; how it was run: as §1
Acinetobacter baumannii [8] = experiment: Antibacterial activity against Acinetobacter baumannii isolate 1035794 measured after 24 hrs by microtiter dilution method; settings: isolate 1035794, 24 h; how it was run: as §1
Acinetobacter baumannii [9] = experiment: Antibacterial activity against polymyxin B/colistin-resistant Acinetobacter baumannii M89941 measured after 24 hrs by microtiter dilution method; settings: M89941, 24 h; how it was run: as §1
Acinetobacter baumannii [10] = experiment: Antibacterial activity against polymyxin B/colistin-resistant Acinetobacter baumannii M89949 measured after 24 hrs by microtiter dilution method; settings: M89949, 24 h; how it was run: as §1
Acinetobacter baumannii [11] = experiment: Antibacterial activity against Acinetobacter baumannii isolate 1002956 measured after 24 hrs by microtiter dilution method; settings: isolate 1002956, 24 h; how it was run: as §1
Acinetobacter baumannii [12] = experiment: Antibacterial activity against Acinetobacter baumannii isolate 1035166 measured after 24 hrs by microtiter dilution method; settings: isolate 1035166, 24 h; how it was run: as §1
Acinetobacter baumannii [13] = experiment: Antibacterial activity against Acinetobacter baumannii isolate 952654 measured after 24 hrs by microtiter dilution method; settings: isolate 952654, 24 h; how it was run: as §1
Acinetobacter baumannii [14] = experiment: Antibacterial activity against Acinetobacter baumannii isolate 1001611 measured after 24 hrs by microtiter dilution method; settings: isolate 1001611, 24 h; how it was run: as §1
Acinetobacter baumannii [15] = experiment: Antibacterial activity against Acinetobacter baumannii isolate 981650 measured after 24 hrs by microtiter dilution method; settings: isolate 981650, 24 h; how it was run: as §1
Acinetobacter baumannii [16] = experiment: Antibacterial activity against Acinetobacter baumannii isolate 963659 measured after 24 hrs by microtiter dilution method; settings: isolate 963659, 24 h; how it was run: as §1
Acinetobacter baumannii [17] = experiment: Antibacterial activity against Acinetobacter baumannii isolate 963618 measured after 24 hrs by microtiter dilution method; settings: isolate 963618, 24 h; how it was run: as §1
Acinetobacter baumannii [18] = experiment: Antibacterial activity against polymyxin B/colistin-resistant Acinetobacter baumannii M89951 measured after 24 hrs by microtiter dilution method; settings: M89951, 24 h; how it was run: as §1
Acinetobacter baumannii [19] = experiment: Antibacterial activity against Acinetobacter baumannii isolate 961997 measured after 24 hrs by microtiter dilution method; settings: isolate 961997, 24 h; how it was run: as §1
Acinetobacter baumannii [20] = experiment: Antibacterial activity against polymyxin B/colistin-resistant Acinetobacter baumannii M89952 measured after 24 hrs by microtiter dilution method; settings: M89952, 24 h; how it was run: as §1
Acinetobacter baumannii [21] = experiment: Antibacterial activity against Acinetobacter baumannii isolate 965463 measured after 24 hrs by microtiter dilution method; settings: isolate 965463, 24 h; how it was run: as §1
Acinetobacter baumannii [22] = experiment: Antibacterial activity against Acinetobacter baumannii isolate 1010245 measured after 24 hrs by microtiter dilution method; settings: isolate 1010245, 24 h; how it was run: as §1
Acinetobacter baumannii [23] = experiment: Antibacterial activity against Acinetobacter baumannii isolate 968886 measured after 24 hrs by microtiter dilution method; settings: isolate 968886, 24 h; how it was run: as §1
Acinetobacter baumannii [24] = experiment: Antibacterial activity against Acinetobacter baumannii 649 measured after 24 hrs by microtiter dilution method; settings: Acinetobacter baumannii, 649, 24 h; how it was run: as §1
Acinetobacter baumannii [25] = experiment: Antibacterial activity against polymyxin B/colistin-resistant Acinetobacter baumannii M89953 measured after 24 hrs by microtiter dilution method; settings: M89953, 24 h; how it was run: as §1
Acinetobacter baumannii [26] = experiment: Antibacterial activity against Acinetobacter baumannii isolate 977751 measured after 24 hrs by microtiter dilution method; settings: isolate 977751, 24 h; how it was run: as §1
Acinetobacter baumannii [27] = experiment: Antibacterial activity against Acinetobacter baumannii isolate 1017395 measured after 24 hrs by microtiter dilution method; settings: isolate 1017395, 24 h; how it was run: as §1

CC(=O)N[C@H](CCCCN)C(=O)N[C@H](CC(C)C)C(=O)N[C@H](CCCN)C(=O)N[C@H](CO)C(=O)N[C@H](CC(C)C)C(=O)N[C@H](CC(C)C)C(=O)N[C@H](CCCN)C(=O)N[C@@H](C(=O)N[C@H](CC(C)C)C(=O)N[C@H](CO)C(=O)N[C@H](CCCN)C(=O)N[C@H](C)C(=O)N[C@H](C)C(=O)N[C@H](C)C(=O)N[C@H](C)C(=O)N[C@H](C)C(=O)N[C@H](CC(C)C)C(=O)N[C@H](CCCN)C(=O)N[C@@H](C(=O)N[C@H](CC(C)C)C(=O)N[C@H](CC(C)C)C(=O)N[C@H](CCCN)C(=O)N[C@H](C)C(=O)N[C@H](CC(C)C)C(=O)N[C@H](CO)C(=O)N[C@H](CCCN)C(N)=O)[C@H](C)O)[C@H](C)O (Ac-[dK][dL][dOrn][dS][dL][dL][dOrn][dT][dL][dS][dOrn][dA][dA][dA][dA][dA][dL][dOrn][dT][dL][dL][dOrn][dA][dL][dS][dOrn]-NH2)
MIC (Acinetobacter baumannii [1]): 1.5 µM (≈ 4 µg/mL) | MIC (Acinetobacter baumannii [2]): 3 µM (≈ 8 µg/mL) | MIC (Acinetobacter baumannii [3]): 2.9 µM (≈ 7.74 µg/mL) | MIC (Acinetobacter baumannii [4]): 3 µM (≈ 8 µg/mL) | MIC (Acinetobacter baumannii [5]): 1.5 µM (≈ 4 µg/mL) | MIC (Acinetobacter baumannii [6]): 1.5 µM (≈ 4 µg/mL) | MIC (Acinetobacter baumannii [7]): 1.5 µM (≈ 4 µg/mL) | MIC (Acinetobacter baumannii [8]): 3 µM (≈ 8 µg/mL) | MIC (Acinetobacter baumannii [9]): 2.9 µM (≈ 7.74 µg/mL) | MIC (Acinetobacter baumannii [10]): 2.9 µM (≈ 7.74 µg/mL) | MIC (Acinetobacter baumannii [11]): 1.5 µM (≈ 4 µg/mL) | MIC (Acinetobacter baumannii [12]): 1.5 µM (≈ 4 µg/mL) | MIC (Acinetobacter baumannii [13]): 1.5 µM (≈ 4 µg/mL) | MIC (Acinetobacter baumannii [14]): 1.5 µM (≈ 4 µg/mL) | MIC (Acinetobacter baumannii [15]): 1.5 µM (≈ 4 µg/mL) | MIC (Acinetobacter baumannii [16]): 0.7 µM (≈ 1.87 µg/mL) | MIC (Acinetobacter baumannii [17]): 1.5 µM (≈ 4 µg/mL) | MIC (Acinetobacter baumannii [18]): 1.5 µM (≈ 4 µg/mL) | MIC (Acinetobacter baumannii [19]): 1.5 µM (≈ 4 µg/mL) | MIC (Acinetobacter baumannii [20]): 1.5 µM (≈ 4 µg/mL) | MIC (Acinetobacter baumannii [21]): 3 µM (≈ 8 µg/mL) | MIC (Acinetobacter baumannii [22]): 1.5 µM (≈ 4 µg/mL) | MIC (Acinetobacter baumannii [23]): 3 µM (≈ 8 µg/mL) | MIC (Acinetobacter baumannii [24]): 1.5 µM (≈ 4 µg/mL) | MIC (Acinetobacter baumannii [25]): 1.5 µM (≈ 4 µg/mL) | MIC (Acinetobacter baumannii [26]): 6 µM (≈ 16 µg/mL) | MIC (Acinetobacter baumannii [27]): 3 µM (≈ 8 µg/mL)
